Screens as filed in PubChem BioAssay.
HCT116 bCat-KO – primary screen for growth suppressors in beta-catenin knockout HCT116 cells (colon tumor, human). viability, % at 10 µM. HCT116 beta-catenin knockout viability, CellTiter-Glo, 60 h; hits give low values. 140,000 tested, 1.5% active;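 active means viability at or under a set limit, the compound median less 4 SD, cut at about 6% in these data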;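 further: 0% = Hyamine 1622 control at 20 µM and 100% = untreated cell control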
HUVEC prolif 384 – inhibitors of HUVEC proliferation, primary screen, cell-based, 384-well | CellTiter-Glo luminescence, 72 h; hits give low values | viability, % at 10 µM (by protocol) | 86,000 tested, 1.1% active | AID 648, 2007;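 active means viability at or below 30%; inactive means viability above 30%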;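 further: 100% = median luminescence of DMSO-only cell control wells on each plate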
Lung fibro prol – antiproliferative effect on LL 47 fibroblasts – human, LL 47 cells, CellTiter-Glo luminescence, primary screen | 85,000 tested, 1.1% active | LL 47 human lung fibroblast viability, ATP luminescence; hits give low values | viability, % at 10 µM;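 active means viability at or below 50% in the single dose screen; inactive means viability above 50%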;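 further: compound exposure lasted 72 h before the ATP readout; 100% = median luminescence of untreated cell-only wells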
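Signal: luminescent ATP detection, CellTiter-Glo; assay system: LL 47 human lung fibroblasts; input: 1,150 cells/well; incubation: overnight cell rest, 72 h compound treatment at 37 °C; measure: % viability versus median cells-only luminescence; medium: IMEM growth medium with 15% fetal bovine serum; dosing: compound addition at 0.1% DMSO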
Pyk2 oligo antag – antagonists of Pyk2 self-association, primary screen, Q293 cells, FERM NanoBiT luminescence, HTS; Protein-tyrosine kinase 2-beta (Homo sapiens), Q14289; hits give low values; z-score (the deposit names both 25 µM and 10 µM); 99,000 tested, 0.83% active;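 active means Z-score of -3 or lower, scaled per plate to the spread of control and sample wells; inactive means z-score above -3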;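 further: negative z-score means lost luminescence so less FERM oligomerization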
H69AR growth 86K – proliferation blockers of H69AR lung cancer cells, primary screen, cell-based, human, 86K library | 85,000 tested, 6% active | H69AR lung tumor viability, ATP luminescence, 72 h; hits give low values | AID 598, 2007 | viability, % at 10 µM;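 active means viability at or below 40%; inactive means viability above 40%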;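 further: multidrug resistant small cell line overexpressing MRP-1 efflux transporter; 100% = mean luminescence of untreated control wells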
PTEN del growth – growth suppression of PTEN-null HCT116, primary screen, cell-based, CellTiter-Glo | HCT116 PTEN-null viability, 60 h; hits give low values | viability, % at 10 µM | 140,000 tested, 1.2% active | AID 827, 2007;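 active means viability at or below a set limit, 4 SD under the median of all tested compounds, cut at about 3.7% in these data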;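 further: PTEN knockout HCT116 line with beta catenin targeted HCT116 as companion control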
Active calls of the source: *. This excerpt belongs to a sample that is enriched for hits.

CCOc1ccccc1CNC(=O)c1nn(CC)cc1[N+](=O)[O-] was read as HCT116 bCat-KO 91 and PTEN del growth 90.
`CC(C)(C)n1nnnc1C(c1cccnc1)N(Cc1ccccc1)Cc1cccs1` (stereo unspecified) gave HCT116 bCat-KO 55, HUVEC prolif 384 78, Lung fibro prol 87, Pyk2 oligo antag -3.6*, H69AR growth 86K 6.6* and PTEN del growth 50.
`CCOc1ccccc1NC(=S)NNS(=O)(=O)c1c(C)cc(C)cc1C` gave HCT116 bCat-KO 102 and PTEN del growth 105.
Screening O=C1c2ccccc2C(=O)N1CCCN1CCN(CCCN2C(=O)c3ccccc3C2=O)CC1 returned HUVEC prolif 384 109, Lung fibro prol 106 and H69AR growth 86K 91.
For O=C(COc1ccc(Cl)cc1Cl)NCc1ccncc1 the results were HCT116 bCat-KO 94, HUVEC prolif 384 105, Pyk2 oligo antag 0.76, H69AR growth 86K 27* and PTEN del growth 87.
For O=C(O)/C(=C/c1ccco1)NC(=O)c1ccccc1 the results were HCT116 bCat-KO 96 and PTEN del growth 91.
`Cn1c(=O)c2c(nc(CN3CCN(c4ccccc4)CC3)n2Cc2ccccc2Cl)n(C)c1=O` gave HCT116 bCat-KO 71, HUVEC prolif 384 75, Lung fibro prol 84, Pyk2 oligo antag -0.63, H69AR growth 86K 24* and PTEN del growth 52.
COC(=O)c1ccc(C(=O)OC)c(NC(=O)CN2CCN(c3ccccc3)CC2)c1 was read as HCT116 bCat-KO 86, HUVEC prolif 384 59, Lung fibro prol 56, Pyk2 oligo antag 0.76, H69AR growth 86K 16* and PTEN del growth 86.
Screening Cc1[nH]n(-c2cccc3ccccc23)c(=O)c1/C=N/NC(=O)c1cccc([N+](=O)[O-])c1 returned HCT116 bCat-KO 4.5*, Pyk2 oligo antag 0.34 and PTEN del growth 3.6*.
For Cc1c(C(=O)Nc2ccc(Cl)cn2)oc2ccccc12 the results were HCT116 bCat-KO 53, HUVEC prolif 384 64, Lung fibro prol 75, Pyk2 oligo antag 0.11, H69AR growth 86K 59 and PTEN del growth 55.
N#Cc1c(NC(=O)CSc2ccccn2)oc(-c2ccccc2)c1-c1ccccc1 was read as HCT116 bCat-KO 90, HUVEC prolif 384 97, Lung fibro prol 105, Pyk2 oligo antag -1.5, H69AR growth 86K 82 and PTEN del growth 103.
For COc1ccc(Br)cc1/C=C/C(=O)Nc1ccc2ccccc2c1 the results were HCT116 bCat-KO 74 and PTEN del growth 79.
`CC1(C)Cc2ccccc2C(N/N=C/c2cccc(F)c2)=N1` gave HCT116 bCat-KO 100, Pyk2 oligo antag 0.22 and PTEN del growth 91.
Screening CN(C)CCC(=O)c1ccc(Cl)cc1 returned HCT116 bCat-KO 93, HUVEC prolif 384 89, Lung fibro prol 91, Pyk2 oligo antag -0.01, H69AR growth 86K 19* and PTEN del growth 108.
For CCOc1ccc(N(CC(=O)N2CCc3ccccc32)S(=O)(=O)c2c(C)noc2C)cc1 the results were HCT116 bCat-KO 57, HUVEC prolif 384 91, Lung fibro prol 86, H69AR growth 86K 74 and PTEN del growth 57.
CN(C)CCCNC(CC(=O)Nc1cccc([N+](=O)[O-])c1)C(=O)O (stereo unspecified) was read as HCT116 bCat-KO 97, Pyk2 oligo antag 1.3 and PTEN del growth 95.
Screening COc1ccccc1C(=O)n1nc(-c2ccccc2)nc1NCc1ccco1 returned HCT116 bCat-KO 91, HUVEC prolif 384 91, Lung fibro prol 96, Pyk2 oligo antag -1.4, H69AR growth 86K 82 and PTEN del growth 98.
Screening CN1C/C(=C/c2ccsc2)C(=O)/C(=C/c2ccsc2)C1 returned HCT116 bCat-KO 3.5* and PTEN del growth 3.1*.
`FC(F)(F)c1ccc(N2CCOCC2)c(Nc2nc3ccccc3n3cnnc23)c1` gave HCT116 bCat-KO 0.8*, Pyk2 oligo antag -0.43 and PTEN del growth 0.4*.
`Cc1cc(C(=O)Nc2sc3c(c2C#N)CCC3)no1` gave HCT116 bCat-KO 60, HUVEC prolif 384 68, Lung fibro prol 99, Pyk2 oligo antag 0, H69AR growth 86K 22* and PTEN del growth 54.
Screening O=[N+]([O-])c1ccc(/C=N/n2cnc3ccccc32)s1 returned HCT116 bCat-KO 2.4* and PTEN del growth 3.0*.
Screening CC1CCc2c(sc3ncn4c(SCC(=O)NCc5ccco5)nnc4c23)C1 (stereo unspecified) returned HCT116 bCat-KO 62, HUVEC prolif 384 88, Lung fibro prol 102, Pyk2 oligo antag 1.9, H69AR growth 86K 10* and PTEN del growth 72.
For COc1ccc(N2CCCn3c2nc2c3c(=O)n(CCc3ccccc3)c(=O)n2C)cc1 the results were HUVEC prolif 384 72, Lung fibro prol 100, Pyk2 oligo antag -1.7 and H69AR growth 86K 59.
For CCc1ccc2[nH]c(=O)c(C(c3nnnn3CC3CCCO3)N3CCCc4ccccc43)cc2c1 (stereo unspecified) the results were HCT116 bCat-KO 87, HUVEC prolif 384 89, Lung fibro prol 95, Pyk2 oligo antag -0.27, H69AR growth 86K 20* and PTEN del growth 84.
`CC(=O)Nc1ccccc1N(C)S(=O)(=O)c1ccc(C)cc1` gave HCT116 bCat-KO 54, HUVEC prolif 384 80, Lung fibro prol 101, Pyk2 oligo antag 0.62, H69AR growth 86K 37* and PTEN del growth 48.
For Oc1cccc(-c2nc3ccc4ccccc4c3c3c2CCC3)c1 the results were HCT116 bCat-KO 69, Pyk2 oligo antag -0.95 and PTEN del growth 61.
Screening COc1cc2c(cc1NC(=O)CSc1nnc(Cc3cccs3)n1Cc1ccco1)oc1ccccc12 returned HCT116 bCat-KO 40, HUVEC prolif 384 78, Lung fibro prol 92, Pyk2 oligo antag -2.6, H69AR growth 86K 37* and PTEN del growth 46.
For CC1C(=O)N(c2ccc(S(=O)(=O)N(C)C)cc2)C1(/C=C/c1ccccc1)C(=O)NC1CCCC1 (stereo unspecified) the results were HCT116 bCat-KO 66, Pyk2 oligo antag -1.1 and PTEN del growth 65.
O=C(CN1CCC(n2nnc3cc(F)ccc32)CC1)NC1CC1 was read as HCT116 bCat-KO 96, HUVEC prolif 384 97, Lung fibro prol 103, Pyk2 oligo antag -0.32, H69AR growth 86K 90 and PTEN del growth 96.
